Experimental findings from ChEMBL document CHEMBL4387722 are described below.

Experiment [1] in a line: Selectivity ratio of IC50 for inhibition of human HSP60 expressed in Escherichia coli Rosetta 2(DE3)/human HSP10 expressed in Rosetta 2(DE3) pLysS cells to IC50 for inhibition of Escherichia coli GroEL expressed in Escherichia coli DH5alpha/Escherichia coli GroES expressed in Escherichia coli BL21 (DE3). The method, boiled down: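 Ratio of IC50s from two analogous chaperonin-mediated refolding assays: human HSP60/10 and E. coli GroEL/ES each refold denatured malate dehydrogenase (dMDH). Refolding is followed through the recovered MDH enzymatic activity in a coupled read-out. IC50s come from dose-response testing. GroEL subunits are at 700 nM in the GroEL/ES assay.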

Experiment [2] addresses T1, Tyrosine-protein phosphatase non-receptor type 5 (Homo sapiens, UniProt P54829).
T1 sequence (P54829 whole entry): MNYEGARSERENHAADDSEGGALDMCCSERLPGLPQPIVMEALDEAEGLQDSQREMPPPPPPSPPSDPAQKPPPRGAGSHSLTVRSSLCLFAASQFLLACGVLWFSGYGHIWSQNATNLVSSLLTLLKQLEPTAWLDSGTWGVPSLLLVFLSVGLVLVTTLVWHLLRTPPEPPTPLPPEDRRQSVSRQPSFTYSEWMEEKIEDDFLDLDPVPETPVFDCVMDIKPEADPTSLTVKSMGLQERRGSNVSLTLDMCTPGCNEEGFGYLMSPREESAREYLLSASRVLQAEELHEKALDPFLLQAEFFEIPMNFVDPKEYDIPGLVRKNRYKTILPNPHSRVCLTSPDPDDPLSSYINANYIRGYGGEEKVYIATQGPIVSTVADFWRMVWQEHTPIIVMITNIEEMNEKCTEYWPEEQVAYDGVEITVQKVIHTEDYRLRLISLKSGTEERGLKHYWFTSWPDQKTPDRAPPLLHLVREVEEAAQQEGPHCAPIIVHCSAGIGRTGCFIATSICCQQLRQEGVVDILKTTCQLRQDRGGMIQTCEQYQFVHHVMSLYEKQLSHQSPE
The experiment in a line: Inhibition of human PTPN5 expressed in Escherichia coli Rosetta 2 (DE3) using pNPP as substrate after 45 mins by spectrophotometric method.

Experiment [3] deals with Mycobacterium tuberculosis. The experiment can be described thus: Antitubercular activity against Mycobacterium tuberculosis H37Rv after 5 days. It is filed as functional, organism-based. The conditions noted are these: 120 h.
Experiment [4] can be described thus: Selectivity index, ratio of IC50 for human PTPN1 to IC50 for Mycobacterium tuberculosis PtpB.
In experiment [5] the target is T2, Tyrosine-protein phosphatase non-receptor type 2 (Homo sapiens, UniProt P17706).
T2 sequence (P17706 whole entry): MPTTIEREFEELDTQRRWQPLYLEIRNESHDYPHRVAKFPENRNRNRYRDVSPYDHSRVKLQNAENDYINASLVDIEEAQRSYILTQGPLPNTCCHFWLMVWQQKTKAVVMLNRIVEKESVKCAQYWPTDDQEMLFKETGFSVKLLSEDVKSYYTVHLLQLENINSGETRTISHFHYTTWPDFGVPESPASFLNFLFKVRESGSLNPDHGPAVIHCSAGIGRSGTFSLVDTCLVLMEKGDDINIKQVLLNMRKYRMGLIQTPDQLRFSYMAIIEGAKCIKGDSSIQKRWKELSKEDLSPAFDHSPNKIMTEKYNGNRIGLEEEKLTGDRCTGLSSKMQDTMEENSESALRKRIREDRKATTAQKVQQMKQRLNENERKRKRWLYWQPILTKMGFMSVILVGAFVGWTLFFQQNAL
The experiment in a line: Inhibition of human PTPN2 expressed in Escherichia coli Rosetta 2 (DE3) using pNPP as substrate after 45 mins by spectrophotometric method.

The target of a further experiment is E. coli GroEL/ES (Escherichia coli, UniProt P0A6F5). The experiment in a line: Inhibition of Escherichia coli GroEL expressed in Escherichia coliDH5alpha/Escherichia coli GroES expressed in Escherichia coli BL21 (DE3) assessed as reduction in GroEL/GroES-mediated denatured pig heart mitochondrial MDH refolding by measuring MDH enzyme activity using sodium mesoxalate as substrate after 20 to 40 mins by spectrometric analysis.

Experiment [6] deals with T3, Tyrosine-protein phosphatase non-receptor type 1 (Homo sapiens, UniProt P18031).
T3 sequence (P18031 whole entry): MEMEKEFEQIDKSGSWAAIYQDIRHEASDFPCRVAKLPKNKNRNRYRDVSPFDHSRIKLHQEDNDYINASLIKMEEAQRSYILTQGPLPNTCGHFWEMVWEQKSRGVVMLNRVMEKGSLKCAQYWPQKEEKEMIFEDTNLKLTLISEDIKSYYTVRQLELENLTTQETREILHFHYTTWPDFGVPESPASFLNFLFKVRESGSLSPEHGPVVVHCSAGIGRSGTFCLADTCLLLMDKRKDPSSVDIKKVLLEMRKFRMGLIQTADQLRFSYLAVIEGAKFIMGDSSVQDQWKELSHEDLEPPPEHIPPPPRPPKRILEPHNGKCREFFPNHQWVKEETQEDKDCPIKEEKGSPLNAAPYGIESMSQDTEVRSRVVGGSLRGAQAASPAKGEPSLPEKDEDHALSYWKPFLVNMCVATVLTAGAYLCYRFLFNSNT
The experiment in a line: Inhibition of human PTPN1 expressed in Escherichia coli Rosetta 2 (DE3) using pNPP as substrate after 45 mins by spectrophotometric method.

The subject of experiment [7] is Mycobacterium tuberculosis. The experiment can be described thus: Antitubercular activity against Mycobacterium tuberculosis H37Rv after 5 days at 200 uM relative to control. Format: functional. The conditions noted are these: 120 h. The method, boiled down:
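M. tuberculosis grown in liquid culture with compound at a fixed 200 μM for 5 days. Growth inhibition expressed as percent of control.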

The target of the next experiment is HSP60/HSP10 (Homo sapiens, UniProt P10809). The experiment can be described thus: Inhibition of human HSP60 expressed in Escherichia coli Rosetta 2(DE3)/human HSP10 expressed in Escherichia coli Rosetta 2(DE3) pLysS cells assessed as reduction in HSP60/HSP10-mediated denatured pig heart mitochondrial MDH refolding by measuring MDH enzyme activity using sodium mesoxalate as substrate after 40 to 60 mins by spectrometric analysis.

In experiment [8] the target is T4, Phosphotyrosine protein phosphatase (Mycobacterium tuberculosis, UniProt A0A045ISB3).
T4 sequence (A0A045ISB3 whole entry): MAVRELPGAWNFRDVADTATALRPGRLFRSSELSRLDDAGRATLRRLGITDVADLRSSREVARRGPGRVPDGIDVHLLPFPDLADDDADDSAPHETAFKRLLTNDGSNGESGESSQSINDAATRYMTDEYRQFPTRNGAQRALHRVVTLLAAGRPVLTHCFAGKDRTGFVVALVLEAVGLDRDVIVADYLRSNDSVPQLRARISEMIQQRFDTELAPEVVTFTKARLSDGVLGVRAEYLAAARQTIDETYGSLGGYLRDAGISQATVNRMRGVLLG
The experiment can be described thus: Inhibition of Mycobacterium tuberculosis His-tagged PtpB expressed in Escherichia coli Rosetta 2 (DE3) using pNPP as substrate after 30 mins by spectrophotometric method.

HSP60/HSP10, sequence (P10809 whole entry): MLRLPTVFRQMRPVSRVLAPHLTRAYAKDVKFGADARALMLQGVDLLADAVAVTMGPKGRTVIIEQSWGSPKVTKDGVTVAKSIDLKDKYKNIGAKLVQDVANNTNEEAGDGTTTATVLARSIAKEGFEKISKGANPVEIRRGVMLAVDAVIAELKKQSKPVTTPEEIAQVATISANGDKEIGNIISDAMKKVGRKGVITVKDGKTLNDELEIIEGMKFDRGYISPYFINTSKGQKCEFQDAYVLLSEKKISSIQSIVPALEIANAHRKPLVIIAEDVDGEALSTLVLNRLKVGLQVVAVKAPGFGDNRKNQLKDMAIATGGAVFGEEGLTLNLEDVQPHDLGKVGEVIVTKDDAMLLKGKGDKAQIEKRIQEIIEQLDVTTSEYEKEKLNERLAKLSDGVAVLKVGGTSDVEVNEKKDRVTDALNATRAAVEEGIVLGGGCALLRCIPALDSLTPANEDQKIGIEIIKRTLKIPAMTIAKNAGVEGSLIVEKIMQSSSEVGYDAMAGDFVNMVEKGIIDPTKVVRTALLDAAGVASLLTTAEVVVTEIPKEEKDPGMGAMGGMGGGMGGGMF
HSP60/HSP10, sequence (P61604 whole entry, further chain): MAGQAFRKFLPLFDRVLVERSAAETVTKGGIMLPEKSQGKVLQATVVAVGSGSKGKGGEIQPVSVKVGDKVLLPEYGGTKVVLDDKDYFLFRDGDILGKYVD
E. coli GroEL/ES, sequence (P0A6F5 whole entry, looked up): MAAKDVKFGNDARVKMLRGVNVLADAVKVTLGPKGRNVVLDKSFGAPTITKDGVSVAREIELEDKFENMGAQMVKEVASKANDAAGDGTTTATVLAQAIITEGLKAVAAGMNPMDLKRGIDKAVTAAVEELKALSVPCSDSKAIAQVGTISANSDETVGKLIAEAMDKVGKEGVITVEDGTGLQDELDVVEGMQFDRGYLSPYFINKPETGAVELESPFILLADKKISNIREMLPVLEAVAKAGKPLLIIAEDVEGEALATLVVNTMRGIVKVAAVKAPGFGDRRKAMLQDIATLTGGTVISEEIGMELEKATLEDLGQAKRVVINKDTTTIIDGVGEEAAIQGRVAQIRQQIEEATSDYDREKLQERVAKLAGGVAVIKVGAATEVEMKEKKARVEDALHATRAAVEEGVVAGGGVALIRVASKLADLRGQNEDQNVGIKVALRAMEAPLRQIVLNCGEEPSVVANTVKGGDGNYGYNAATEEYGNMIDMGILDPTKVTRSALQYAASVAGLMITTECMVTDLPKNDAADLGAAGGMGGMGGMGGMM

With `O=S(=O)(Nc1ccc(-c2nc3cc(NS(=O)(=O)c4cccs4)ccc3o2)cc1)c1cccs1`, the Ratio IC50 turned out to be 7.3 in experiment [1] and 2.6 in [4]. The IC50 – broadly, the concentration needed to halve the response being measured – turned out to be 33 µM in experiment [2]; 41 µM in [5]; 5.5 µM at E. coli GroEL/ES; 31 µM in [6]; 40 µM on HSP60/HSP10; 12 µM in experiment [8]. The EC50 (commonly the concentration needed to bring the measured effect to its halfway point) in [3] was found to be 34 µM. Besides, 200 µM produced 59% inhibition in experiment [7].
In the case of `O=S(=O)(Nc1ccc2oc(-c3ccc(NS(=O)(=O)c4ccc(Cl)s4)cc3)nc2c1)c1cccs1`, the Ratio IC50 came out at 2.3 in experiment [1] and 2.5 in experiment [4]. The IC50 in [2] stood at 23 µM; in [5], 31 µM; at E. coli GroEL/ES, 4 µM; in [6], 13 µM; on HSP60/HSP10, 9.1 µM; in experiment [8], 5.1 µM. This compound returned an EC50 in [3] of 36 µM. Also, the inhibition (as a rule, the share of the control response that was lost under treatment) at 200 µM in [7] came out at 52%.
In the case of `O=S(=O)(Nc1ccc(-c2nc3cc(NS(=O)(=O)c4ccc(O)cc4)ccc3o2)cc1)c1ccc(O)cc1`, the values for the Ratio IC50 in [1] and in experiment [4] were 61 and 2.3, respectively. Further, the concentration for half-maximal inhibition (IC50) in experiment [2] is 35 µM; in experiment [5], 75 µM; at E. coli GroEL/ES, 0.23 µM; in experiment [6], 27 µM; at HSP60/HSP10, 14 µM; in experiment [8] it was 12 µM. Further, in experiment [3], the EC50 was 94 µM. At 200 µM the inhibition in [7] was 66%.
Turning to `NCc1ccc(S(=O)(=O)Nc2ccc3oc(-c4ccc(NS(=O)(=O)c5ccc(Cl)s5)cc4)nc3c2)cc1`, the Ratio IC50 was found to be 8 in experiment [1] and 9.5 in experiment [4]. Also, the IC50 amounted to 62 µM in [2]; 61 µM in experiment [5]; 4.6 µM on E. coli GroEL/ES; 42 µM in experiment [6]; 37 µM on HSP60/HSP10; 4.4 µM in [8]. For the same compound, in experiment [3], the EC50 came out at 59 µM. In experiment [7], this compound displayed an inhibition at 200 µM of 91%.
On to `O=S(=O)(Nc1ccc2oc(-c3ccc(NS(=O)(=O)c4ccc(Cl)s4)cc3)nc2c1)c1ccccc1`, for which the Ratio IC50 in experiment [1] and in experiment [4] was 1.6 throughout. The IC50 in experiment [2] worked out at 24 µM; in [5], 28 µM; at E. coli GroEL/ES, 5.6 µM; in experiment [6], 14 µM; on HSP60/HSP10 it was 9 µM; in experiment [8], 8.8 µM. In [3], this compound returned an EC50 of 40 µM. The compound also displayed an inhibition at 200 µM in experiment [7] of 72%.
For `O=S(=O)(Nc1ccc2oc(-c3ccc(NS(=O)(=O)c4cccc5nonc45)cc3)nc2c1)c1ccc(Cl)s1`, the Ratio IC50 in [1] is 1.4; in [4], 2.5. Also, the IC50 worked out at 24 µM in [2]; 28 µM in experiment [5]; 9.3 µM on E. coli GroEL/ES; 15 µM in experiment [6]; 13 µM at HSP60/HSP10; 5.9 µM in [8]. Besides, in experiment [3], the midpoint of the response, the EC50, lay at 58 µM. Also, in experiment [7], the inhibition at 200 µM is 46%.
As to `N#Cc1ccc(S(=O)(=O)Nc2ccc(-c3nc4cc(NS(=O)(=O)c5ccc(C#N)cc5)ccc4o3)cc2)cc1`, the Ratio IC50 stood at 1.4 in [1] and 2.3 in [4]. In addition, the IC50 in [2] was 27 µM; in [5], 35 µM; at E. coli GroEL/ES, 35 µM; in [6], 37 µM; on HSP60/HSP10 it was 49 µM; in [8], 12 µM. This compound registered an EC50 in experiment [3] of 43 µM. The inhibition at 200 µM in experiment [7] was found to be 95%.
